Screening data (PubChem BioAssay)
APOBEC3G inh – APOBEC3G DNA deaminase inhibitors, primary screen, biochemical, fluorescence, single-stranded DNA substrate, uHTS; DNA dC->dU-editing enzyme APOBEC-3G (Homo sapiens), Q9HC16; recombinant A3G, ssDNA deamination FAM/TAMRA fluorescence; inhibition, % at 20 µM; 330,000 compounds, 0.28% hits; AID 493012, 2011;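 active = inhibition of at least 40% at 20 µM, with no more than 30% in the related APOBEC3A deaminase screen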;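 also: plate controls were DMSO wells with A3G for no effect and wells lacking A3G enzyme for full effect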
UCH37 inh – inhibitors of human UCH37 deubiquitinase, primary screen, biochemical, Ub-AMC cleavage, fluorescence | inhibition, % (concentration not given with the values) | purified proteasome/UCH37 | 330,000 compounds, 0.33% hits;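 active = mean inhibition over replicate wells above about 20%, limit read from the data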;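 also: 0% = compound-free wells with enzyme and 100% = wells lacking proteasome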
Target sequence (Q9Y5K5 whole entry, looked up): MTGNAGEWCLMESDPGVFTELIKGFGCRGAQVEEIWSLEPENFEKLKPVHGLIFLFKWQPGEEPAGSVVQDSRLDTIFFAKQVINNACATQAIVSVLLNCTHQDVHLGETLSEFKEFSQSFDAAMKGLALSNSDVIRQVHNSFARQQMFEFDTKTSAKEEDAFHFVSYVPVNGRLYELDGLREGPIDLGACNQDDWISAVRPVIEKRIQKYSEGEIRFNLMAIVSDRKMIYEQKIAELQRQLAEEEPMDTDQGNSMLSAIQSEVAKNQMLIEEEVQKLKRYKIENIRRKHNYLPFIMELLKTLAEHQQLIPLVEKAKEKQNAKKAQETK
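Material: human UCH37 enzyme supplied as purified proteasome complex. Measure: % inhibition of Ub-AMC cleavage fluorescence. Medium: pH 7.4 Tris-HCl (50 mM) with ovalbumin, ATP-MgCl2, DTT. Times: 30 min preincubation with enzyme, 25 min cleavage at room temperature. Detection: AMC fluorescence intensity at 355/460 nm.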
Arrestin-AP2 inh – inhibitors of beta-arrestin/AP2 binding, primary screen, biochemical, GPCR trafficking, flow cytometry; FITC-arrestin peptide / GST-AP2 beads; AP2 beta2 appendage carries R879A mutation; inhibition, % at 10 µM; 340,000 compounds, 0.31% hits; beta-arrestin 1 C-terminal peptide binding to AP2 beta2-adaptin appendage (human);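 active = inhibition above a set limit, near 3 SD of compounds lacking own fluorescence, cut at about 54% in these data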;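 also: plate controls were DMSO wells for no effect and 5 µM unlabelled arrestin peptide for full effect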
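Material – GST-tagged AP2 beta2-adaptin appendage (R879A) on 4 µm glutathione beads · Probe or stimulus – fluorescein-tagged arrestin peptide at 50 nM final · Timing – 12 min plus 1 h, RT · Detection – bead flow cytometry, FITC channel · Read-out basis – inhibition as reduced fluorescein signal on beads, percent · Medium – PBS plus Tween 20 (0.05%) and BSA (0.1%)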
AHR act – AHR activators, primary screen, cell-based, luminescence, luciferase reporter, human | activation, % at 5 µM | 320,000 compounds, 2.5% hits | Aryl hydrocarbon receptor (Homo sapiens), P35869 | AID 2796, 2010 | AHR-responsive luciferase reporter cells; in the data active = activation above about 47%;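 also: 0% = vehicle wells and 100% = reference agonist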
A3A deaminase – APOBEC3A ssDNA deaminase inhibitors, primary screen, selectivity assay for APOBEC3G inhibitor project, biochemical, FAM/TAMRA oligo cleavage fluorescence; 330,000 compounds, 0.41% hits; recombinant A3A, FAM/TAMRA ssDNA deamination fluorescence; DNA dC->dU-editing enzyme APOBEC-3A (Homo sapiens), P31941; inhibition, % at 20 µM;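 active = at least 40% inhibition at 20 µM here, with at most 30% in a related deaminase screen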;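 also: plate controls were A3A with DMSO for no effect and wells lacking A3A enzyme for full effect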
Target sequence (P31941 whole entry, looked up): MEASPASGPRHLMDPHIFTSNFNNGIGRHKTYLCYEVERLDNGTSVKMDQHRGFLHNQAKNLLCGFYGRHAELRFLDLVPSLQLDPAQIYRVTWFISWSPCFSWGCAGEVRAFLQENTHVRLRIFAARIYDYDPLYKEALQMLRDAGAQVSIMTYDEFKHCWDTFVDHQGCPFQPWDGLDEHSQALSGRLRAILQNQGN
PolyA inhibitor – polyadenylation inhibitors in yeast reporter cells, primary screen, luminescence, S. cerevisiae; S. cerevisiae SKY197-pL101 polyadenylation reporter, beta-gal luminescence; efflux-impaired pdr1/pdr3 knockout yeast; score 100 = 6 SD above DMSO; 300,000 compounds, 0.02% hits; activity score, % at 12 µM;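 active = lowest replicate activity score at least 50, where 100 means six control SD above control mean; inconclusive = lowest score under 50 but half or more replicates reach 50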;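 also: yeast exposed to compound for 9 h at 30 °C; higher score means more reporter readthrough which indicates perturbed polyadenylation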
Arr-AP2 CP1 – inhibitors of arrestin peptide binding to AP2, confirmation, biochemical, cherry pick 1, flow cytometry beads; shares compounds with Arrestin-AP2 inh; inhibition, % at 10 µM; 1,300 compounds, 2% hits; GST-AP2 beads, FITC arrestin peptide binding; GST-fused beta2-adaptin appendage, R879A mutant;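 active = inhibition above a set limit, roughly 3 SD of non-fluorescent compound noise, cut at about 38% in these data; inactive = inhibition at or below that limit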;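 also: loss of bead fluorescence from 50 nM FITC arrestin peptide bound to appendage; 0% = negative control wells and 100% = excess unlabelled arrestin peptide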
GST GSH counter – GST-fluorescein capture on glutathione beads, confirmation, artefact control for arrestin-AP2 inhibitor project, biochemical, cherry pick 1, flow cytometry. shares compounds with Arrestin-AP2 inh. GST-fluorescein binding to GSH beads, fluorescence, counter-screen. inhibition, % at 10 µM. 1,300 compounds, 2% hits;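 active = inhibition above 50%, about 3 SD of the inhibition seen with non-fluorescent compounds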;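 also: fluorescein maleimide labelled GST captured on 4 micron glutathione beads; higher means more loss of bead fluorescence from quenching or blocked binding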
An asterisk follows results filed as active; ? = inconclusive; . = no result given. Only some compounds are listed: those with a hit (about 3.4% of all), similar ones and a draw of the others.

SMILES	APOBEC3G inh	UCH37 inh	Arrestin-AP2 inh	AHR act	A3A deaminase	PolyA inhibitor	Arr-AP2 CP1	GST GSH counter
O=C(Nc1nc2ccccc2s1)c1cccc(N2C(=O)CCC2=O)c1	-2	-25	-9	34	0	4	.	.
C=CCOc1ccc(C=NNC(=O)c2cc3c(OC)cc(OC)cc3[nH]2)cc1	.	-66	.	.	.	.	.	.
COc1ccc(NS(=O)(=O)c2cccc(C(=O)NCC(c3ccco3)N3CCCCC3)c2)cc1 (stereo unspecified)	-6	2	59*	3	-1	5	27	-4
Cc1cccc(N2CCN(C(=O)c3ccc4c(c3)NC(=O)C(CSCc3ccc(F)cc3)N4)CC2C)c1 (stereo unspecified)	9	.	.	0	-29	-3	.	.
N#Cc1cc([N+](=O)[O-])ccc1Oc1cccc(C=NNC(=O)c2ccc(Cl)cc2)c1	.	3	.	.	.	.	.	.
Cn1c(N)c(C(=O)COC(=O)c2ccco2)c(=O)n(C)c1=O	-5	-5	7	0	-21	16	5	0
COc1cc(C=Nn2c(C)n[nH]c2=S)ccc1OCc1ccccc1	.	2	.	.	.	.	.	.
O=C(NN=Cc1ccc2c(c1)OCO2)c1cccc(NC(=O)c2ccccc2Cl)c1	.	-1	.	.	.	.	.	.
O=C(NN=Cc1c[nH]c2ccccc12)c1cccs1	.	7	.	.	.	.	.	.
CNS(=O)(=O)c1cccc(C(=O)NCC2(N3CCCCC3)CCCCC2)c1	-3	.	-26	-2	8	3	.	.
CCN(C(=O)CSc1nc2ccccc2[nH]1)C1CCS(=O)(=O)C1 (stereo unspecified)	-2	-1	54*	-2	1	.	-6	-6
Cc1ccc(N/N=C(\C#N)C(N)=S)c(C)c1	.	.	57*	7	.	-29	-1	-1
CCOC(=O)C1=C(C)NC2=C(C(=O)CCC2)C1c1ccsc1 (stereo unspecified)	-5	.	.	.	-5	20	.	.
CN(C)S(=O)(=O)c1ccc(N2CCCC2)c(C(=O)NNC(=O)c2ccccc2)c1	-6	1	64*	3	0	.	0	4
Cc1sc2ncnc(NCc3ccco3)c2c1C	2	.	85*	3	4	5	-6	-1
O=C1CCCC(=NNC(=O)c2ccc(COc3cccc4cccnc34)cc2)C1	.	-1	.	.	.	.	.	.
O=C(NCc1ccccc1)C(=NO)c1ccccc1	.	4	.	.	.	.	.	.
C=C(C)[C@@H]1CC=C(CN2CCN(Cc3ccccc3)CC2)CC1	-1	2	60*	2	1	-3	-4	2
C=CCNc1nc(-c2sc(NC(C)=O)nc2C)cs1	-5	-3	2	7	-5	5	.	.
COc1ccc(NC(=O)C2CCCN(S(=O)(=O)c3c(C)[nH]c(=O)[nH]c3=O)C2)cc1OC (stereo unspecified)	-1	1	60*	-1	9	-20	-10	-3
CCC(=O)Nc1ccc(-c2ccc(N3CCN(C)CC3)nn2)cc1	2	-3	55*	2	-1	14	-3	-4
C=C(C)C1CC=C(C)C(=NNC(=O)CNc2ccccc2OC)C1 (stereo unspecified)	.	2	.	.	.	.	.	.
COc1cc(C)c(S(=O)(=O)N2CCCC2)cc1C(C)C	-2	0	57*	1	-1	-20	-5	2
COc1ccccc1OCCC(=O)OCC(=O)Nc1ccc2c(c1)OCO2	0	2	11	1	0	.	.	.
O=C1N/C(=C/c2cccn2-c2ccccc2)C(=O)N1Cc1ccc(F)cc1	-3	-24	1	38	-2	-10	.	.
SMILES	APOBEC3G inh	UCH37 inh	Arrestin-AP2 inh	AHR act	A3A deaminase	PolyA inhibitor	Arr-AP2 CP1	GST GSH counter
CCN(CC)CCNC(=O)C(=NO)c1ccccn1	.	4	.	.	.	.	.	.
C=C(C)Cn1c(SCC(=O)NN=Cc2ccccc2)nc2ccccc2c1=O	.	3	.	.	.	.	.	.
CCN1CCN(c2ccc(S(=O)(=O)N3CCOCC3)cc2NC(=O)c2ccc(C)c(C)c2)CC1	-6	3	17	0	24	-31	.	.
CC(=NNC(=O)CNc1cccc(C(F)(F)F)c1)c1cccc(Br)c1	.	2	.	.	.	.	.	.
O=C(NN=Cc1cn(Cc2ccccc2)c2ccccc12)c1ccncc1	.	8	.	.	.	.	.	.
CC(NC(=O)Nc1ccccc1Cl)c1ccc2c(c1)OCO2 (stereo unspecified)	0	2	2	42	2	0	.	.
COc1cc(CNC2CCCCCC2)cc(OC)c1OC	-3	4	5	-4	0	12	.	.
Cc1cccnc1NC(=O)Nc1ccc(F)cc1	-9	-1	-23	26	0	8	.	.
CCCOc1ccc2ccccc2c1C=Nn1c(C)nnc1-n1nc(C)cc1C	.	-2	.	.	.	.	.	.
O=C(Nc1ccc2c(c1)oc1ccc(S(=O)(=O)N3CCCC3)cc12)C1CC1	6	-8	13	-6	3	-16	.	.
COc1ccc(CC2(CO)CCN(Cc3ccc(NC(C)=O)cc3)CC2)cc1	-8	5	56*	-1	-1	8	6	0
CC(=O)NCc1ccc(-c2nc3ccccc3s2)cc1	-10	0	8	0	-2	-13	.	.
O=C(NNc1cccc(Cl)n1)c1ccccc1CC[N+](=O)[O-]	3	4	55*	2	0	15	4	-7
